Data from ChEMBL document CHEMBL1149844, “Antibacterial C-geranylflavonoids from Paulownia tomentosa Fruits” (2008).
Values after ≈ are worked out from the molar mass of the structure shown.

Tests used:
Pseudomonas aeruginosa = experiment: Antibacterial activity against Pseudomonas aeruginosa ATCC 27853 after 24 hrs by broth microdilution method; format: functional; settings: ATCC 27853, 24 h
Method in brief: (§1)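 Bacteria grown and tested in Mueller-Hinton broth. Seven 2-fold dilutions spanning 32 to 0.5 µg mL-1, each well inoculated with bacterial suspension at 10^7 CFU mL-1, incubated 37 °C for 24 h. Turbidity read at 600 nm. MIC is the lowest concentration giving 80% growth reduction versus the compound-free growth control. DMSO (5% v/v) in TBS as negative control, triplicates.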

Candida albicans = experiment: Antibacterial activity against Candida albicans ATCC 10231 after 48 hrs by broth microdilution method; format: functional
Method in brief: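 Yeast grown and tested in Mueller-Hinton broth, microdilution with seven 2-fold dilutions from 32 to 0.5 µg mL-1. Inoculum at 10^7 CFU mL-1, 37 °C for 48 h. Growth measured as turbidity at 600 nm. MIC is the lowest concentration cutting growth by 80% relative to the compound-free control. DMSO (5% v/v) in TBS as negative control, run in triplicate.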

Bacillus subtilis = experiment: Antibacterial activity against Bacillus subtilis ATCC 6633 after 24 hrs by broth microdilution method; format: functional; settings: ATCC 6633, 24 h; method in brief: as §1
Staphylococcus aureus = experiment: Antibacterial activity against Staphylococcus aureus ATCC 25923 after 24 hrs by broth microdilution method; format: functional; settings: ATCC 25923, 24 h; method in brief: as §1
Enterococcus faecalis = experiment: Antibacterial activity against Enterococcus faecalis ATCC 29212 after 24 hrs by broth microdilution method; format: functional; settings: ATCC 29212, 24 h; method in brief: as §1
Listeria monocytogenes = experiment: Antibacterial activity against Listeria monocytogenes ATCC 7644 after 24 hrs by broth microdilution method; format: functional; settings: ATCC 7644, 24 h; method in brief: as §1
Bacillus cereus = experiment: Antibacterial activity against Bacillus cereus ATCC 11778 after 24 hrs by broth microdilution method; format: functional; settings: ATCC 11778, 24 h; method in brief: as §1
Salmonella enteritidis = experiment: Antibacterial activity against Salmonella enteritidis ATCC 13076 after 24 hrs by broth microdilution method; format: functional, Salmonella enterica subsp. enterica serovar Enteritidis; settings: Salmonella enterica, ATCC 13076, 24 h; method in brief: as §1
Escherichia coli = experiment: Antibacterial activity against Escherichia coli ATCC 25922 after 24 hrs by broth microdilution method; format: functional; settings: ATCC 25922, 24 h; method in brief: as §1
[1] = test system: Staphylococcus epidermidis; experiment: Antibacterial activity against Staphylococcus epidermidis ATCC 12228 after 24 hrs by broth microdilution method; format: functional; settings: ATCC 12228, 24 h; method in brief: as §1

COc1cc([C@@H]2CC(=O)c3c(cc(O)c(C/C=C(\C)CCC=C(C)C)c3O)O2)cc(O)c1O
MIC (Pseudomonas aeruginosa): > 32 µg/mL
MIC (Candida albicans; ATCC 10231, 48 h): > 32 µg/mL
MIC (Bacillus subtilis): 4 µg/mL (≈ 8.8 µM)
MIC (Staphylococcus aureus): 2 µg/mL (≈ 4.4 µM)
MIC (Enterococcus faecalis): 4 µg/mL (≈ 8.8 µM)
MIC (Listeria monocytogenes): 4 µg/mL (≈ 8.8 µM)
MIC (Bacillus cereus): 4 µg/mL (≈ 8.8 µM)
MIC (Salmonella enteritidis): > 32 µg/mL
MIC (Escherichia coli): > 32 µg/mL
MIC [1]: 4 µg/mL (≈ 8.8 µM)

CC(C)=CCC/C(C)=C/Cc1c(O)cc2c(c1O)C(=O)C[C@@H](c1ccc(O)c(O)c1)O2 [NYMPHAEOL A]
MIC (Pseudomonas aeruginosa): > 32 µg/mL
MIC (Candida albicans; ATCC 10231, 48 h): > 32 µg/mL
MIC (Bacillus subtilis): 4 µg/mL (≈ 9.42 µM)
MIC (Staphylococcus aureus): 4 µg/mL (≈ 9.42 µM)
MIC (Enterococcus faecalis): 4 µg/mL (≈ 9.42 µM)
MIC (Listeria monocytogenes): 4 µg/mL (≈ 9.42 µM)
MIC (Bacillus cereus): 4 µg/mL (≈ 9.42 µM)
MIC (Salmonella enteritidis): > 32 µg/mL
MIC (Escherichia coli): > 32 µg/mL
MIC [1]: 4 µg/mL (≈ 9.42 µM)

O=C(O)c1cn(C2CC2)c2cc(N3CCNCC3)c(F)cc2c1=O [CIPROFLOXACIN]
MIC (Bacillus subtilis): 2 µg/mL (≈ 6.04 µM)
MIC (Staphylococcus aureus): 0.5 µg/mL (≈ 1.51 µM)
MIC (Enterococcus faecalis): 1 µg/mL (≈ 3.02 µM)
MIC (Listeria monocytogenes): 1 µg/mL (≈ 3.02 µM)
MIC (Bacillus cereus): 1 µg/mL (≈ 3.02 µM)
MIC (Salmonella enteritidis): 0.015 µg/mL (≈ 0.0453 µM)
MIC [1]: 1 µg/mL (≈ 3.02 µM)

NYSTATIN
MIC (Candida albicans): 4 µg/mL

C=C(C)C(O)CC/C(C)=C/Cc1c(O)cc2c(c1O)C(=O)C[C@@H](c1ccc(O)c(OC)c1)O2 (stereo partly specified) [TOMENTODIPLACONE]
MIC (Pseudomonas aeruginosa): > 32 µg/mL
MIC (Candida albicans; ATCC 10231, 48 h): > 32 µg/mL
MIC (Staphylococcus aureus): 16 µg/mL (≈ 35.2 µM)
MIC (Listeria monocytogenes): 32 µg/mL (≈ 70.4 µM)
MIC (Bacillus cereus): 16 µg/mL (≈ 35.2 µM)
MIC (Salmonella enteritidis): > 32 µg/mL
MIC (Escherichia coli): > 32 µg/mL
MIC [1]: 32 µg/mL (≈ 70.4 µM)

COc1cc([C@@H]2CC(=O)c3c(cc(O)c(C/C=C(\C)CCC=C(C)C)c3O)O2)cc(OC)c1O
MIC (Pseudomonas aeruginosa): > 32 µg/mL
MIC (Candida albicans; ATCC 10231, 48 h): > 32 µg/mL
MIC (Bacillus subtilis): 4 µg/mL (≈ 8.54 µM)
MIC (Staphylococcus aureus): 4 µg/mL (≈ 8.54 µM)
MIC (Enterococcus faecalis): 4 µg/mL (≈ 8.54 µM)
MIC (Listeria monocytogenes): 4 µg/mL (≈ 8.54 µM)
MIC (Bacillus cereus): 4 µg/mL (≈ 8.54 µM)
MIC (Salmonella enteritidis): > 32 µg/mL
MIC (Escherichia coli): > 32 µg/mL
MIC [1]: 4 µg/mL (≈ 8.54 µM)

COc1cc([C@@H]2CC(=O)c3c(cc(O)c(C/C=C(\C)C/C=C/C(C)(C)O)c3O)O2)ccc1O [TOMENTODIPLACONE B]
MIC (Pseudomonas aeruginosa): > 32 µg/mL
MIC (Candida albicans; ATCC 10231, 48 h): > 32 µg/mL
MIC (Bacillus subtilis): > 32 µg/mL
MIC (Staphylococcus aureus): > 32 µg/mL
MIC (Enterococcus faecalis): > 32 µg/mL
MIC (Listeria monocytogenes): > 32 µg/mL
MIC (Bacillus cereus): > 32 µg/mL
MIC (Salmonella enteritidis): > 32 µg/mL
MIC (Escherichia coli): > 32 µg/mL
MIC [1]: > 32 µg/mL

COc1cc([C@@H]2CC(=O)c3c(cc(O)c(C/C=C(\C)CCC=C(C)C)c3O)O2)ccc1O
MIC (Pseudomonas aeruginosa): > 32 µg/mL
MIC (Candida albicans; ATCC 10231, 48 h): > 32 µg/mL
MIC (Bacillus subtilis): 8 µg/mL (≈ 18.2 µM)
MIC (Staphylococcus aureus): 8 µg/mL (≈ 18.2 µM)
MIC (Enterococcus faecalis): 8 µg/mL (≈ 18.2 µM)
MIC (Listeria monocytogenes): 4 µg/mL (≈ 9.12 µM)
MIC (Bacillus cereus): 4 µg/mL (≈ 9.12 µM)
MIC (Salmonella enteritidis): > 32 µg/mL
MIC (Escherichia coli): > 32 µg/mL
MIC [1]: 4 µg/mL (≈ 9.12 µM)

CC(C)=CCC/C(C)=C/Cc1c(O)cc2c(c1O)C(=O)C[C@@H](c1ccc(O)cc1)O2 [BONANNIONE A]
MIC (Pseudomonas aeruginosa): > 32 µg/mL
MIC (Candida albicans; ATCC 10231, 48 h): > 32 µg/mL
MIC (Bacillus subtilis): 4 µg/mL (≈ 9.79 µM)
MIC (Staphylococcus aureus): 8 µg/mL (≈ 19.6 µM)
MIC (Enterococcus faecalis): 4 µg/mL (≈ 9.79 µM)
MIC (Listeria monocytogenes): 4 µg/mL (≈ 9.79 µM)
MIC (Bacillus cereus): 4 µg/mL (≈ 9.79 µM)
MIC (Salmonella enteritidis): > 32 µg/mL
MIC (Escherichia coli): > 32 µg/mL
MIC [1]: 4 µg/mL (≈ 9.79 µM)

COc1cc([C@H]2Oc3cc(O)c(C/C=C(\C)CCC=C(C)C)c(O)c3C(=O)[C@@H]2O)ccc1O
MIC (Pseudomonas aeruginosa): > 32 µg/mL
MIC (Candida albicans; ATCC 10231, 48 h): > 32 µg/mL
MIC (Bacillus subtilis): 4 µg/mL (≈ 8.8 µM)
MIC (Staphylococcus aureus): 2 µg/mL (≈ 4.4 µM)
MIC (Enterococcus faecalis): 4 µg/mL (≈ 8.8 µM)
MIC (Listeria monocytogenes): 2 µg/mL (≈ 4.4 µM)
MIC (Bacillus cereus): 2 µg/mL (≈ 4.4 µM)
MIC (Salmonella enteritidis): > 32 µg/mL
MIC (Escherichia coli): > 32 µg/mL
MIC [1]: 2 µg/mL (≈ 4.4 µM)
